Data taken from ChEMBL document CHEMBL5137029, “Chemically Tuning Resveratrol for the Effective Killing of Gram-Positive Pathogens” (J Nat Prod, 2022).
Converted amounts (≈) assume the structure as drawn. The source made the active and inactive calls. The rule behind the calls is not given here.

Experiments:
[1] = test system: Bacillus cereus; assay: Bactericidal activity against Bacillus cereus ATCC 10987 at 16 uM measured upto 24 hrs by CLSI based broth microdilution method; type: functional, organism-based
Procedure, shortened: (§1)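 Each well then used as a 10% inoculum into fresh cMHB and incubated at 37 °C for 24 h. No regrowth in the MIC range was scored bactericidal, regrowth bacteriostatic. Triplicate.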

[2] = test system: Enterococcus faecalis; assay: Bactericidal activity against Enterococcus faecalis V583 at 16 uM measured upto 24 hrs by CLSI based broth microdilution method; type: functional, organism-based; procedure, shortened: as §1
[3] = test system: Staphylococcus aureus; assay: Bactericidal activity against Staphylococcus aureus LMG 8224 at 16 uM measured upto 24 hrs by CLSI based broth microdilution method; type: functional, organism-based; procedure, shortened: as §1
[4] = test system: Bacillus cereus; assay: Bactericidal activity against Bacillus cereus ATCC 10987 measured upto 24 hrs by CLSI based broth microdilution method; type: functional; procedure, shortened: as §1
[5] = test system: Enterococcus faecalis; assay: Bactericidal activity against Enterococcus faecalis V583 measured upto 24 hrs by CLSI based broth microdilution method; type: functional; procedure, shortened: as §1
[6] = test system: Staphylococcus aureus; assay: Bactericidal activity against Staphylococcus aureus LMG 8224 measured upto 24 hrs by CLSI based broth microdilution method; type: functional; procedure, shortened: as §1
[7] = test system: Bacillus cereus; assay: Antibacterial activity against Bacillus cereus ATCC 10987 assessed as decrease in membrane integrity at 2x MIC incubated for 18 hrs by propidium iodide staining assay; type: functional, organism-based
Procedure, shortened: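 B. cereus grown 18 h in LB at 37 °C, washed in 5 mM HEPES pH 7.4 + 5 mM glucose, OD600 0.5, loaded with 10 μg/mL propidium iodide for 10 min. […] Gramicidin S positive control; triplicate.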

[8] = test system: Bacillus cereus; assay: Antibacterial activity against Bacillus cereus ATCC 10987 assessed as reduction in intracellular ATP levels measured upto 120 min by BacTiter-Glo luminescent cell viability assay; type: functional, organism-based
Procedure, shortened: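 B. cereus grown in LB to OD600 1, washed in G-HEPES, resuspended in cMHB at OD600 0.25, treated with 32 μM compound at 37 °C. At 30, 60, 120 min samples mixed with BacTiter-Glo, 5 min room temperature, luminescence read. ATP normalized to OD600, as % of untreated control. CCCP 100 μM positive control; triplicate.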

[9] = test system: Bacillus cereus; assay: Antibacterial activity against Bacillus cereus ATCC 10987 assessed as membrane potential change at 0.5 to 2X MIC incubated for 20 mins by DiSC3(5) staining based assay; type: functional, organism-based
Procedure, shortened: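 B. cereus grown in LB to OD600 1, washed in glucose-HEPES pH 7.4, OD600 0.5, loaded with 2 μM DiSC3(5) for 20 min at 37 °C for baseline. […] Gramicidin S positive control; untreated cells and dye-only medium negative controls; triplicate.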

[10] = test system: Bacillus cereus; assay: Bactericidal activity against Bacillus cereus ATCC 10987 at […] measured upto 24 hrs by CLSI based broth microdilution method; type: functional, organism-based; conditions: dose 128.0 µM
[11] = test system: Enterococcus faecalis; assay: Bactericidal activity against Enterococcus faecalis V583 at […] measured upto 24 hrs by CLSI based broth microdilution method; type: functional, organism-based; conditions: dose 128.0 µM
[12] = test system: Staphylococcus aureus; assay: Bactericidal activity against Staphylococcus aureus LMG 8224 at […] measured upto 24 hrs by CLSI based broth microdilution method; type: functional, organism-based; conditions: dose 128.0 µM
[13] = test system: Erythrocyte; assay: (§2) Hemolytic activity in human erythrocytes at […] incubated for 1 hrs; type: toxicity, cell-based; conditions: erythrocyte, 1 h, […]
[14] = test system: Bacillus cereus; assay: Antibacterial activity against Bacillus cereus ATCC 14579 incubated for 20 hrs by CLSI based broth microdilution method; type: functional
[15] = test system: Bacillus cereus; assay: Antibacterial activity against Bacillus cereus ATCC 10987 incubated for 20 hrs by CLSI based broth microdilution method; type: functional
[16] = test system: Enterococcus faecalis; assay: Antibacterial activity against Enterococcus faecalis LMG 08222 incubated for 20 hrs by CLSI based broth microdilution method; type: functional
[17] = test system: Enterococcus faecalis; assay: Antibacterial activity against Enterococcus faecalis LMG 16216 incubated for 20 hrs by CLSI based broth microdilution method; type: functional
[18] = test system: Enterococcus faecalis; assay: Antibacterial activity against Enterococcus faecalis V583 incubated for 20 hrs by CLSI based broth microdilution method; type: functional
[19] = test system: Staphylococcus aureus; assay: Antibacterial activity against Staphylococcus aureus LMG 8224 incubated for 20 hrs by CLSI based broth microdilution method; type: functional
[20] = test system: Staphylococcus aureus; assay: Antibacterial activity against Staphylococcus aureus LMG 10147 incubated for 20 hrs by CLSI based broth microdilution method; type: functional
[21] = test system: Staphylococcus aureus; assay: Antibacterial activity against Staphylococcus aureus LMG 15975 incubated for 20 hrs by CLSI based broth microdilution method; type: functional
[22] = test system: Clostridium beijerinckii; assay: Antibacterial activity against Clostridium beijerinckii B504 incubated for 24 hrs by CLSI based broth microdilution method; type: functional
[23] = test system: Clostridium botulinum; assay: Antibacterial activity against Clostridium botulinum CECT551 incubated for 24 hrs by CLSI based broth microdilution method; type: functional
[24] = test system: Clostridioides difficile; assay: Antibacterial activity against Clostridium difficile CECT531 incubated for 24 hrs by CLSI based broth microdilution method; type: functional
[25] = Antibacterial activity against Clostridium-ihumii AP5 incubated for 24 hrs by CLSI based broth microdilution method; type: functional
[26] = test system: Clostridium perfringens; assay: Antibacterial activity against Clostridium perfringens CECT376 incubated for 24 hrs by CLSI based broth microdilution method; type: functional
[27] = test system: Clostridium tetani; assay: Antibacterial activity against Clostridium tetani CECT 4629 incubated for 24 hrs by CLSI based broth microdilution method; type: functional
[28] = test system: Bacillus cereus; assay: Bactericidal activity against Bacillus cereus ATCC 10987 at 64 uM measured upto 24 hrs by CLSI based broth microdilution method; type: functional, organism-based; procedure, shortened: as §1
[29] = test system: Enterococcus faecalis; assay: Bactericidal activity against Enterococcus faecalis V583 at 32 uM measured upto 24 hrs by CLSI based broth microdilution method; type: functional, organism-based; procedure, shortened: as §1
[30] = test system: Bacillus cereus; assay: Inhibition of electron transport chain in Bacillus cereus ATCC 10987 by measuring reduction of resazurin upto 120 min by resazurin dye based assay; conditions: DDE = dose-dependent effect
Procedure, shortened: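 B. cereus grown in LB to OD600 1, washed and resuspended in cMHB at OD600 0.2 with 100 μg/mL resazurin. Compounds added at the indicated concentrations; resorufin fluorescence (ex/em 550/590 nm) read every 5 min for 125 min. CCCP at 400, 200, 100 μM positive control; untreated cells and medium with resazurin negative controls; triplicate.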

[31] = test system: Escherichia coli; assay: Antimicrobial activity against Escherichia coli LMG […] incubated for 20 hrs by CLSI based broth microdilution method; type: functional
[32] = test system: Escherichia coli; assay: Antimicrobial activity against Escherichia coli LMG […] in presence of outer membrane disturbing peptide L-11 incubated for 20 hrs by CLSI based broth microdilution method; type: functional
[33] = Cytotoxicity against human MRC5 cells assessed as cellular metabolism incubated for 72 hrs by MTT assay; type: toxicity, cell-based
Procedure, shortened: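 MRC-5 cells in DMEM (1 g/L glucose) with 10% heat-inactivated FBS, 2 mM glutamine, penicillin/streptomycin, at 37 °C, 5% CO2. 5 × 10^3 cells/well seeded with increasing compound concentrations, 72 h. MTT added for 4 h, formazan dissolved in DMSO, A570 read. Sigmoidal fit for 50% growth reduction vs untreated; three independent experiments in triplicate.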

[34] = Selectivity index, ratio of IC50 for cytotoxicity against human MRC5 cells to MIC for antibacterial activity against Bacillus cereus; type: toxicity, cell-based; conditions: read-out: Selectivity Index
[35] = Selectivity index, ratio of IC50 for cytotoxicity against human MRC5 cells to MIC for antibacterial activity against Staphylococcus aureus; type: toxicity, cell-based; conditions: read-out: Selectivity Index
[36] = Selectivity index, ratio of IC50 for cytotoxicity against human MRC5 cells to MIC for antibacterial activity against Enterococcus faecalis; type: toxicity, cell-based; conditions: read-out: Selectivity Index
[37] = Selectivity index, ratio of IC50 for cytotoxicity against human MRC5 cells to MIC for antibacterial activity against Clostridium tetani; type: toxicity, cell-based; conditions: read-out: Selectivity Index
[38] = as §2; type: toxicity, cell-based, Erythrocyte; conditions: erythrocytes, read-out: Activity

SMILES	Activity [1]	Activity [2]	Activity [3]	MIC [4] [µM]	MIC [5] [µM]	MIC [6] [µM]	Activity [7]	Activity [9]	Activity [12]	MIC [14] [µM]	MIC [15] [µM]	MIC [16] [µM]	MIC [17] [µM]	MIC [18] [µM]	MIC [19] [µM]	MIC [20] [µM]	MIC [21] [µM]	MIC [22] [µM]	MIC [23] [µM]	MIC [24] [µM]	other results
CC(C)[Si](Oc1cc(O)cc(/C=C/c2ccc(O)cc2)c1)(C(C)C)C(C)C	Active	Active	Active	32 (≈ 12.3 µg/mL)	32 (≈ 12.3 µg/mL)	32 (≈ 12.3 µg/mL)	Active	Active	–	–	–	–	–	–	–	–	–	–	–	–	Activity [8]: Active
Oc1ccc(/C=C/c2cc(O)cc(O)c2)cc1 [RESVERATROL]	–	–	–	–	–	–	–	Active	Active	–	–	–	–	–	–	–	–	–	–	–	Activity [10]: Active; Activity [11]: Active; Activity [13]: Non-Toxic
CCCCOc1cc(O)cc(/C=C/c2ccc(O)cc2)c1	–	–	–	–	–	–	–	–	–	32 (≈ 9.1 µg/mL)	32 (≈ 9.1 µg/mL)	128 (≈ 36.4 µg/mL)	128 (≈ 36.4 µg/mL)	128 (≈ 36.4 µg/mL)	64 (≈ 18.2 µg/mL)	64 (≈ 18.2 µg/mL)	32 (≈ 9.1 µg/mL)	26.6 (≈ 7.56 µg/mL)	32 (≈ 9.1 µg/mL)	64 (≈ 18.2 µg/mL)	MIC [25]: 64 µM (≈ 18.2 µg/mL); MIC [26]: 64 µM (≈ 18.2 µg/mL); MIC [27]: 16 µM (≈ 4.55 µg/mL)
CC(C)[Si](Oc1ccc(/C=C/c2cc(O)cc(O)c2)cc1)(C(C)C)C(C)C	–	–	–	–	–	–	Active	Active	Active	–	–	–	–	–	–	–	–	–	–	–	Activity [28]: Active; Activity [29]: Active; inhibition [30]: Dde
CC(C)(C)[Si](C)(C)Oc1ccc(/C=C/c2cc(O)cc(O)c2)cc1	Active	Active	Active	32 (≈ 11 µg/mL)	32 (≈ 11 µg/mL)	32 (≈ 11 µg/mL)	Active	Active	–	4 (≈ 1.37 µg/mL)	8 (≈ 2.74 µg/mL)	6.6 (≈ 2.26 µg/mL)	8 (≈ 2.74 µg/mL)	8 (≈ 2.74 µg/mL)	8 (≈ 2.74 µg/mL)	8 (≈ 2.74 µg/mL)	8 (≈ 2.74 µg/mL)	10.6 (≈ 3.63 µg/mL)	13.3 (≈ 4.56 µg/mL)	21.3 (≈ 7.3 µg/mL)	MIC [25]: 16 µM (≈ 5.48 µg/mL); MIC [26]: 13.3 µM (≈ 4.56 µg/mL); MIC [27]: 5.3 µM (≈ 1.82 µg/mL); MIC [31]: > 128 µM; MIC [32]: 13.3 µM; IC50 at 72 h [33]: 15.5 µM; inhibition [30]: Dde; selectivity ratio [34]: 2; selectivity ratio [35]: 2; selectivity ratio [36]: 2; selectivity ratio [37]: 2; hemolysis at 1 h, […] [38]: 12.7%
